Ends that are not written are not given here.
Key:
[1] = tested on: Antiserum 8684; assay: GRP18-27gly #8684 RIA cross-reactivity; assay type: binding, rabbit; details: 125I-labeled GRP-gly tracer; GRP18-27gly standard
[2] = tested on: NCI-H69 cells; assay: Phospholipase C / [3H]IP stimulation in SCLC cells NCI-H69; assay type: cell-based, human; details: 0.1 uM peptide alone, 37C, 60 min, mean ± SEM, at least 4 experiments
[3] = tested on: NCI-N417 cells; assay: Phospholipase C / [3H]IP stimulation in SCLC cells NCI-N417; assay type: cell-based, human; details: 0.1 uM peptide alone, 37C, 60 min, mean ± SEM, at least 4 experiments
Procedure, shortened: (§1)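 SCLC suspension cells (1 × 10^6 cells/ml) were labelled 24 h at 37C with myo-[2-3H]inositol in RPMI with 2% FBS. Cells were washed, held 10 min in PBS pH 7.0 with 20 mM LiCl, then resuspended in HEPES pH 7.4 buffer with LiCl, EGTA, glucose and BSA. Peptide exposure was 60 min at 37C, stopped with ice-cold HCl/methanol. Total [3H]IP was eluted from anion-exchange resin and counted by scintillation; values are expressed as experimental/control.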

[4] = tested on: NCI-H209 cells; assay: Phospholipase C / [3H]IP stimulation in SCLC cells NCI-H209; assay type: cell-based, human; details: 0.1 uM peptide alone, 37C, 60 min, mean ± SEM, at least 4 experiments
[5] = tested on: NCI-N592 cells; assay: Phospholipase C / [3H]IP stimulation in SCLC cells NCI-N592; assay type: cell-based, human; details: 0.1 uM peptide alone, 37C, 60 min, mean ± SEM, at least 4 experiments
Procedure, shortened: as §1

| Compound | cross-reactivity with antiserum 8684 [1] | Phospholipase C activity, Experimental/control [2] | Phospholipase C activity, Experimental/control [3] | Phospholipase C activity, Experimental/control [4] | Phospholipase C activity, Experimental/control [5] |
| --- | --- | --- | --- | --- | --- |
| GRP1-27: amidated form of gastrin releasing peptide 1-27 (VPLPAGGGTVLTKMYPRGNHWAVGHLM-NH2; UniProt P07492 24-50, looked up) | 60% |  |  |  |  |
| GRP18-27: amidated GRP18-27; differs from bombesin by a Gln to His substitution at position 20 | 60% |  |  |  |  |
| [D-Phe^6, β-Ala^11, Phe^13, Nle^14] Bn(6-14) |  | 1.31±0.04 | 3.14±0.34 | 1.17±0.03 | 1.05±0.04 |
| bombesin | less than 1% |  |  |  |  |
| CSCC[C@H](NC(=O)[C@H](CC(C)C)NC(=O)[C@H](Cc1c[nH]cn1)NC(=O)CNC(=O)[C@@H](NC(=O)[C@H](C)NC(=O)[C@H](Cc1c[nH]c2ccccc12)NC(=O)[C@H](Cc1c[nH]cn1)NC(=O)[C@H](CC(N)=O)NC(=O)CNC(=O)[C@H](CCCNC(=N)N)NC(=O)[C@@H]1CCCN1C(=O)[C@H](Cc1ccc(O)cc1)NC(=O)[C@H](CCSC)NC(=O)[C@H](CCCCN)NC(=O)[C@@H](NC(=O)[C@H](CC(C)C)NC(=O)[C@@H](NC(=O)[C@@H](NC(=O)CNC(=O)CNC(=O)CNC(=O)[C@H](C)NC(=O)[C@@H]1CCCN1C(=O)[C@H](CC(C)C)NC(=O)[C@@H]1CCCN1C(=O)[C@@H](N)C(C)C)[C@@H](C)O)C(C)C)[C@@H](C)O)C(C)C)C(N)=O [GRP, gastrin releasing peptide] |  | 1.23±0.07 | 1.03±0.01 | 1.11±0.04 | 1.03±0.04 |
